pEC50: −log10 of the molar value.
What was measured:
A549 = experiment: Cytotoxicity against human A549 cells after 44 hrs by MTT assay; format: functional, cell-based; settings: A549, 44 h
In short: (§1)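 SF-295 cells cultured in RPMI 1640 and A549 cells in F-12, each with 10% FBS, penicillin–streptomycin, amphotericin B and L-glutamine, at 37 °C in 5% CO2. Cells were grown to 60% confluency, then treated for 44 h. Medium was replaced with medium containing 0.06 mg/mL MTT (phenol red-free RPMI for SF-295) for 4 h. Acid/Triton/isopropanol stop solution was added, plates incubated overnight at 37 °C, OD read at 540 and 650 nm, and EC50 calculated.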

SF-295 = experiment: Cytotoxicity against human SF295 cells after 44 hrs by MTT assay; format: functional, cell-based; settings: SF-295, 44 h; in short: as §1

SMILES	pEC50 (A549)	pEC50 (SF-295)
COc1cc(CCc2cc(O)c(CC=C(C)C)c(O)c2)cc2c1O[C@]1(C)CC[C@@H](O)C(C)(C)[C@H]1C2	< 5.00	5.54
COc1cc(CCc2cc(O)c(CCC(C)C)c(O)c2)cc2c1O[C@]1(C)CC[C@@H](O)C(C)(C)[C@H]1C2	< 5.00	5.55
COc1cc(/C=C/c2cc(O)c3c(c2)OCC3)cc2c1O[C@]1(C)CC[C@@H](O)C(C)(C)[C@H]1C2	< 5.00	5.54
CCCc1c(O)cc(/C=C/c2cc3c(c(OC)c2)O[C@]2(C)CC[C@@H](O)C(C)(C)[C@H]2C3)cc1O	< 5.00	6.05
COc1cc(/C=C\c2cc(O)c(C/C=C(\C)CCC=C(C)C)c(O)c2)cc2c1O[C@]1(C)CC[C@@H](O)C(C)(C)[C@H]1C2	< 5.00	< 5.00
C#CCc1c(O)cc(/C=C/c2cc3c(c(OC)c2)O[C@]2(C)CC[C@@H](O)C(C)(C)[C@H]2C3)cc1O	< 5.00	5.89
C=CCc1c(O)cc(/C=C/c2cc3c(c(OC)c2)O[C@]2(C)CC[C@@H](O)C(C)(C)[C@H]2C3)cc1O	< 5.00	5.77
COc1cc(/C=C/c2cc(O)c(CCCO)c(O)c2)cc2c1O[C@]1(C)CC[C@@H](O)C(C)(C)[C@H]1C2	< 5.00	5.60
COc1cc(/C=C/c2cc(O)c3ccoc3c2)cc2c1O[C@]1(C)CC[C@@H](O)C(C)(C)[C@H]1C2	< 5.00	5.32

— ChEMBL document CHEMBL1156920, “Structural analogues of schweinfurthin F: probing the steric, electronic, and hydrophobic properties of the D-ring substructure” (Bioorg Med Chem, 2010)
